Data: paper PMC2939729 (Cancer cell, 2010)

Key:
[1] = tested on: BMK1-dependent transactivating activity of MEF2C; experiment: Trans-reporter assay of BMK1-dependent MEF2C transactivating activity in HEK293; assay type: cell-based; conditions: HEK293, 5 μM for 16 hr, luciferase
[2] = molecular target: T1, DCAMKL1 (Homo sapiens, UniProt O15075); experiment: in vitro ATP-site competition binding assay, panel of 402 kinases; conditions: 10 μM inhibitor
T1 sequence (O15075 1-740): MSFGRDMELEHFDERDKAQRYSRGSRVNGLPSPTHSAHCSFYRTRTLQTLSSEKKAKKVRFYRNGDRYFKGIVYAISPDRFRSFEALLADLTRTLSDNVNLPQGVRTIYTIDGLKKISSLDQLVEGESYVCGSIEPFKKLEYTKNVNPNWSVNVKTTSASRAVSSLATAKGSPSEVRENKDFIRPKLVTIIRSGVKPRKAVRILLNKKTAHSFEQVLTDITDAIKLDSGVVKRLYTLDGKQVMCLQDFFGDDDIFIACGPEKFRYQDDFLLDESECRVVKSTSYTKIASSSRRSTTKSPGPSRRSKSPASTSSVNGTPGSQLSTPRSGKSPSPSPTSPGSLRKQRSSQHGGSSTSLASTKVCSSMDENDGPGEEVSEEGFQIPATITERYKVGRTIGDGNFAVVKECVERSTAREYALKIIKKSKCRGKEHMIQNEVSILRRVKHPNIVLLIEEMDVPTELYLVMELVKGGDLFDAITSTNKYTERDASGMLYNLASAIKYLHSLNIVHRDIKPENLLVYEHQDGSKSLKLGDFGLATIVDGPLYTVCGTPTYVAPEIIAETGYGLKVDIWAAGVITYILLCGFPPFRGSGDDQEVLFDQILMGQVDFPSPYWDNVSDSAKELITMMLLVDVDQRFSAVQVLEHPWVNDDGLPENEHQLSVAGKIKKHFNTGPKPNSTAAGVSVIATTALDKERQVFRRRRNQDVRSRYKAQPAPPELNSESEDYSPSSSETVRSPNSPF

[3] = molecular target: T2, TNK1 (Homo sapiens, UniProt Q13470); experiment: as above; conditions: 10 μM inhibitor
T2 sequence (Q13470 1-666): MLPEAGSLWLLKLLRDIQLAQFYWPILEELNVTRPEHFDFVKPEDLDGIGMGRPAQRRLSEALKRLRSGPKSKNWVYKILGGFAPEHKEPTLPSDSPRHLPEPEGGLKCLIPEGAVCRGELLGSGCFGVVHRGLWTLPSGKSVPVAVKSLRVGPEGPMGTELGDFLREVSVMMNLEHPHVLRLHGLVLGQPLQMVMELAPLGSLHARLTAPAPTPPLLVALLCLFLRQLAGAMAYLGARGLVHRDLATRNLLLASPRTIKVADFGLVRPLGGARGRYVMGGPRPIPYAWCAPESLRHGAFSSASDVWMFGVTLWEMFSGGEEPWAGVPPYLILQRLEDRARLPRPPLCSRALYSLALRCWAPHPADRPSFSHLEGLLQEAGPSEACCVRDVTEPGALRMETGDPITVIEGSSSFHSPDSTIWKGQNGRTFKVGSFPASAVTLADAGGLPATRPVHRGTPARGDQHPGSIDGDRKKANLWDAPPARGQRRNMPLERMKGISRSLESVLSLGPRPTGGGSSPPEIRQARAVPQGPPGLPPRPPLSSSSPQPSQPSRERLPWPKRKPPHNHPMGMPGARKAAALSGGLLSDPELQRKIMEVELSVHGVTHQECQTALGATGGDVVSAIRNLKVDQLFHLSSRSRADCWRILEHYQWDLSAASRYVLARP

[4] = molecular target: T3, MEK5 (Homo sapiens, UniProt Q13163); experiment: KiNativ profiling in HeLa cell lysates; assay type: binding; conditions: at up to 50 μM
T3 sequence (Q13163 1-448): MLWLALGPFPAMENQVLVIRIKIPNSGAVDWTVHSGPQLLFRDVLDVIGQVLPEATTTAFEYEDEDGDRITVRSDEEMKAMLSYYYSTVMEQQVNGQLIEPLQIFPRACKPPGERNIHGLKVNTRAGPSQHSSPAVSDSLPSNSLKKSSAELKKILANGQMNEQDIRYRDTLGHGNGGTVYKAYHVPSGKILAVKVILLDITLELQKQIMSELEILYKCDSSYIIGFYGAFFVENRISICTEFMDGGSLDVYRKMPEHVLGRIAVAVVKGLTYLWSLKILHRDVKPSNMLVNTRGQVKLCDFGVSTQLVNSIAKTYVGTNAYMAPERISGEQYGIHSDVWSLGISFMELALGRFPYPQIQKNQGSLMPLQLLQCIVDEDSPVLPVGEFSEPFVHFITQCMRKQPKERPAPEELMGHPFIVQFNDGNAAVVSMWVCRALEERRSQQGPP
Method in brief: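 HeLa lysates (5 mg/mL total protein) were preincubated 15 min with test compound at 50, 10, 2, 0.8 or 0 μM. ATP or ADP acylphosphate probe was then added (5 μM final) for 10 min, and the reaction was stopped with urea and processed for MS. Each kinase signal came from up to four fragment ions of its peptide-probe conjugate. % inhibition was taken against untreated lysate, with duplicate reactions.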

[5] = tested on: p21 expression; experiment: p21 expression in MEF cells, western blot; assay type: cell-based; conditions: 5 μM, 16 hours
Method in brief: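 Pml+/+ and Pml−/− MEFs were treated with or without test compound (5 μM) for 16 hr. Lysates were western-blotted with anti-p21 antibody. p21 was quantified by densitometry, normalised to GAPDH, and expressed relative to untreated Pml+/+ cells (set to 1). n = 5; Student's t test.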

[6] = Pharmacokinetics in Sprague-Dawley rats; assay type: in vivo; conditions: single oral dose of 2 mg/kg
[7] = molecular target: BMK1 (Homo sapiens, UniProt Q13164); experiment: A549 xenograft: BMK1 activation and p21 in tumor homogenates; assay type: in vivo; conditions: Nod/Scid mice, 50 mg/kg twice a day, 2 days
Sequence of BMK1 (Q13164 whole entry): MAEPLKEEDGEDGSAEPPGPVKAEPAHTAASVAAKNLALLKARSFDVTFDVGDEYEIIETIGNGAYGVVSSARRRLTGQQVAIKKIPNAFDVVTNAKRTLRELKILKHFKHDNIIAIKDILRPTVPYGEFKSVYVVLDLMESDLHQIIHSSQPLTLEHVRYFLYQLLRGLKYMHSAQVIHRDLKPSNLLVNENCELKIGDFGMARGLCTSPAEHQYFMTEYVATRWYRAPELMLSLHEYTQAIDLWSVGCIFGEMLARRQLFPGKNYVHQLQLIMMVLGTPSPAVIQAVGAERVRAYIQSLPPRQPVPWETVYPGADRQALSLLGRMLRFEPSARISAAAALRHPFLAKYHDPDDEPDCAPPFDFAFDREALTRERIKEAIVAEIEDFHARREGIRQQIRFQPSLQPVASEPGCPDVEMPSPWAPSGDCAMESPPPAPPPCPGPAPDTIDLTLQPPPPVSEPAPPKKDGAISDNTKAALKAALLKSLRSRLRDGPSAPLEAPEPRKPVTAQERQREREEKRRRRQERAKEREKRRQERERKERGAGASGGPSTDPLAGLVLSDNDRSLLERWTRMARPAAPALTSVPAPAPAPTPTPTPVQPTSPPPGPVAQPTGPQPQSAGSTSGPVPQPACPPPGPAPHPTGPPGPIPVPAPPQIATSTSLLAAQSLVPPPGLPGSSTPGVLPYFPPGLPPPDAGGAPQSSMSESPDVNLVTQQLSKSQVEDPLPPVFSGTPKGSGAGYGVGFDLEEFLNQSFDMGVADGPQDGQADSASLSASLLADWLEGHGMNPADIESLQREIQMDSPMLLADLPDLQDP

CCOc1cc(N2CCC(O)CC2)ccc1Nc1ncc2c(n1)N(C)c1ccccc1C(=O)N2C [XMD8-92]
BMK1-dependent transactivating activity of MEF2C [1]: dramatically reduced
displacement by XMD8-92 [2]: greater than 90%
displacement by XMD8-92 [3]: greater than 90%
inhibition of MEK5 [4]: not significantly inhibited
p21 expression ([5]; Pml+/+ MEF cells): significantly induced
induction of p21 in PML null cells ([5]; Pml-/- MEF cells): substantially reduced
maximal plasma concentrations [6]: approximately 500 nM
time of maximal plasma concentrations [6]: ≤ 30 min
plasma concentration remaining 8 hr post dose ([6]; 8 hr): 34 nM
BMK1 activation in tumors [7]: effectively inhibit
p21 expression in tumors [7]: induce
